The species named for experiment [1] is Rattus norvegicus. Put plainly: Compound was tested in vitro for its ability to enhance the K+-stimulated release of [3H]acetylcholine from rat hippocampal slices preloaded with [3H]-Choline. The format is functional. The following applies: Hippocampus. The method, boiled down:
(§1)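 Superfused rat hippocampal slices preloaded with [3H]choline. Release evoked for 4 min at two points (S1, S2) by raising K+ in the medium to 25 mM. Compound added after S1 and kept in the medium through S2. Enhancement taken as the S2/S1 ratio, expressed as percent of control (control = 100%). EC50 taken as the concentration giving 50% of the compound's peak efficacy. At least three determinations per point.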

For experiment [2], the species on record is Rattus norvegicus. Kind of experiment: Compound was tested in vitro for its ability to enhance the K+-stimulated release of [3H]acetylcholine from rat hippocampal slices preloaded with [3H]choline at 10 uM. The format is functional, Hippocampus. The method in brief:
as §1

Experiment [3] concerns Rattus norvegicus. Put plainly: Compound was tested in vivo for microdialysis ACh release after peroral administration of 5 mg/kg suspended in water. The format is functional. The following applies: route oral. The method in brief: (§2)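 Freely moving rats under brain microdialysis. Dialysate injected onto HPLC every 20 min to measure ACh. Compound or vehicle given orally after the fourth 20-min collection, usually 14 collections in total. Vehicle was water or a suspension in […] methocel in water, bead-milled overnight. Peak reported as percent increase over baseline (control = 0). Duration is the number of consecutive minutes at significance.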

Experiment [4] has as its system Rattus norvegicus. Kind of experiment: Compound was tested in vivo for microdialysis ACh release after peroral administration of 10 mg/kg water at the duration of 100 minutes. The format is functional. The following applies: route oral. The method, boiled down: as §2
Experiment [5] relates to Rattus norvegicus. Put plainly: Compound was tested in vivo for microdialysis ACh release after peroral administration of 10 mg/kg water at the duration of >40 minutes. The format is functional. The following applies: route oral. The method, boiled down: as §2
Experiment [6] deals with Rattus norvegicus. Put plainly: Compound was tested in vivo for microdialysis ACh release after peroral administration of 1 mg/kg suspended in methocel at the duration of 120 minutes. The format is functional. The following applies: route oral. The method, boiled down: as §2
Experiment [7] relates to Rattus norvegicus. Put plainly: Compound was tested in vivo for microdialysis ACh release after peroral administration of 5 mg/kg methocel at the duration of >80 minutes. The following applies: route oral. The format is functional. The method in brief: as §2
The species named for experiment [8] is Rattus norvegicus. Kind of experiment: Compound was tested in vitro for its ability to enhance the K+-stimulated release of [3H]acetylcholine from rat hippocampal slices preloaded with [3H]choline at 3 uM. The format is functional, Hippocampus. The method in brief:
as §1

Experiment [9] is filed under the species Rattus norvegicus. Kind of experiment: Compound was tested in vitro for its ability to enhance the K+-stimulated release of [3H]acetylcholine from rat hippocampal slices preloaded with [3H]-Choline at 1 uM. The format is functional, Hippocampus. The method, boiled down: as §1
Experiment [10] relates to Rattus norvegicus. Kind of experiment: Compound was tested in vivo for microdialysis ACh release after peroral administration of 5 mg/kg methocel at the duration of 100 minutes. The following applies: route oral. The format is functional. The method in brief: as §2
The test system of experiment [11] is Rattus norvegicus. Put plainly: Compound was tested in vivo for microdialysis ACh release after peroral administration of 20 mg/kg methocel at the duration of 140 minutes. The following applies: route oral. The format is functional. The method in brief: as §2
Experiment [12] relates to Rattus norvegicus. Kind of experiment: Compound was tested in vivo for microdialysis ACh release after peroral administration of 10 mg/kg suspended in methocel at the duration of 80 minutes. The format is functional. The following applies: route oral. The method in brief: as §2
Experiment [13] concerns Rattus norvegicus. Put plainly: Compound was tested in vivo for microdialysis ACh release after peroral administration of 5 mg/kg suspended in water at the duration of 20 minutes. The format is functional. The following applies: route oral. The method in brief: as §2
Experiment [14] has as its system Rattus norvegicus. Put plainly: Compound was tested in vivo for microdialysis ACh release after peroral administration of 10 mg/kg methocel. The format is functional. The following applies: route oral. The method in brief: as §2
Experiment [15] relates to Rattus norvegicus. Kind of experiment: Compound was tested in vivo for microdialysis ACh release after peroral administration of 0.5 mg/kg suspended in methocel. The following applies: route oral. The format is functional. The method, boiled down:
as §2

Experiment [16] relates to Rattus norvegicus. Kind of experiment: Compound was tested in vivo for microdialysis ACh release after peroral administration of 1 mg/kg methocel at the duration of >120 minutes. The format is functional. The following applies: route oral. The method, boiled down:
as §2

The structures appear in SMILES notation.

`O=C1c2ccccc2C(Cc2ccncc2)(Cc2ccncc2)c2ccccc21`: the concentration for a half-maximal effect (EC50) – broadly, the midpoint of the concentration-response curve – in experiment [1] stood at 0.45 µM. In experiment [2], the Control was 600%. For the same compound, the Increase over control in experiment [3] is listed as 18%; in experiment [4], 127%.

With `Fc1cc(CC2(Cc3ccncc3)c3ccccc3-c3ncccc32)ccn1` (configuration not stated), in experiment [1], the EC50 turned out to be 1.08 µM. In addition, in [2], the Control is reported as 317%. Besides, the Increase over control in experiment [5] is 52%; in experiment [3], 47%.

Turning to `Fc1cc(CC2(Cc3ccnc(F)c3)c3ccccc3-c3ncccc32)ccn1`, in experiment [1], the 50% effective concentration (EC50) came out at 1.6 µM. Moreover, the Increase over control in [6] stood at 74%; in [7], 201%. Besides, the Control in experiment [8] stood at 440%.

For the compound `O=C1c2ccccc2C(Cc2ccncc2)(Cc2ccnc(F)c2)c2ccccc21`, the EC50 in [1] came to 0.41 µM. In experiment [9], the Control worked out at 452%. In [10], this compound registered an Increase over control of 75%.

For the compound `c1ccc2c(c1)-c1ncccc1C2(Cc1ccncc1)Cc1ccncc1`, in [1], the EC50 is 4.12 µM. Moreover, the Control in [2] was 725%.

With `O=C1N(c2ccccc2)c2ccccc2C1(Cc1ccncc1)Cc1ccncc1` [LINOPIRDINE], in experiment [1], the EC50 stood at 4.5 µM. Besides, the results for the Increase over control in [11], in experiment [12] and in experiment [13] were 117%, 65% and 50%, respectively. Moreover, the Control in experiment [2] is 337%.

On to `O=C1N(c2ccccc2)c2ccccc2C1(Cc1ccnc(F)c1)Cc1ccnc(F)c1`, for which the half-maximal effective concentration (EC50) in [1] worked out at 15.2 µM. Also, the Control in [2] was 326%. This compound gave an Increase over control in experiment [14] of 44%.

For `O=C1c2ccccc2C(Cc2ccnc(F)c2)(Cc2ccnc(F)c2)c2ccccc21`, the EC50 in experiment [1] came to 0.83 µM. Besides, the Increase over control is reported as 40% in experiment [15] and 115% in [16]. Moreover, the Control in experiment [8] worked out at 413%.

`O=C1N(c2ccccc2)c2ccccc2C1(Cc1ccncc1)Cc1ccnc(F)c1` (configuration not stated): in experiment [1], the 50% effective concentration (EC50) was found to be 10 µM. Also, the Control in experiment [2] was found to be 433%. Further, in experiment [14], the Increase over control is on record as 27%.

Source of the values: ChEMBL document CHEMBL1131591, “2-Fluoro-4-pyridinylmethyl analogues of linopirdine as orally active acetylcholine release-enhancing agents with good efficacy and duration of action” (J Med Chem, 1998).
